Most compounds without a hit are left out; they make up all but 2% or so of the library.
ZTA DNA inh = blocks Epstein-Barr virus ZTA, an EBNA-1 counter-screen; P03206; ZTA-DNA binding, fluorescence polarization; inhibition, % at 11 µM; 320,000 compounds, 0.15% hits; AID 2234; in the data active = inhibition above about 33%
Target sequence (P03206 whole entry, looked up): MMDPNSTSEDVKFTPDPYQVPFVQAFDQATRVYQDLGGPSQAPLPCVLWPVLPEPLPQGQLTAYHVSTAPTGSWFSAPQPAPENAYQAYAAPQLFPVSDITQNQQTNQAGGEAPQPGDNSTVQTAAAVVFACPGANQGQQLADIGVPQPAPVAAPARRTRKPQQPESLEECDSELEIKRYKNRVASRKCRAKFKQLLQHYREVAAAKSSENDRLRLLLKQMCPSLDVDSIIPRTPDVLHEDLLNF
GPR7 antag = human neuropeptides B/W receptor 1 antagonism; P48145; GPR7-expressing cells, fluorescence antagonist assay; inhibition, % at 4.4 µM; 290,000 compounds, 1.1% hits; in the data active = inhibition above about 16%, passing the limit was not always enough;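 note: cells stimulated with the agonist NPW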
Target sequence (P48145 whole entry, looked up): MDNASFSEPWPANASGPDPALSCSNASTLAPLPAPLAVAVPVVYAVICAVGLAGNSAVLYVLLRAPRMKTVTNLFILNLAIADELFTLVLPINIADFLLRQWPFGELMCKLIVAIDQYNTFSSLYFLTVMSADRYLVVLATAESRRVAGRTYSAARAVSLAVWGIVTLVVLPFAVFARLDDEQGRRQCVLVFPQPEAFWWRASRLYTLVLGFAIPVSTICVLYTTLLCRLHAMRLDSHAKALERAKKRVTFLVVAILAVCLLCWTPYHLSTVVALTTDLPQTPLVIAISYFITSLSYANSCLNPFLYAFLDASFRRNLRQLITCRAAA
FID counter = counter-screen for HCV NS3 helicase inhibitors: DNA intercalator displacement; DNA fluorescent intercalator displacement, fluorescence; inhibition, % at 7.9 µM; 290,000 compounds, 0.17% hits; AID 1845; in the data active = inhibition above about 37%;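 note: higher means more ethidium bromide displaced from hairpin DNA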
NS3 helicase inh = inhibitors of Hepatitis C virus NS3 helicase; inhibition, % at 10.9 µM; AID 1800; 290,000 compounds, 0.56% hits; NS3 helicase DNA unwinding, Cy5 molecular beacon fluorescence;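 active = inhibition above the mean of all tested compounds plus 3 SD, set per campaign, cut at about 35% in these data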
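Measured by: Cy5 fluorescence, 0 and 60 min reads / Assay system: NS3 helicase fragment of HCV / Control set: low DMSO, high thioflavine S at 110 µM / Times: 1 h reaction at 25 °C, ATP-initiated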
EBNA-1 inh = blocks EBNA-1 binding to DNA; inhibition, % at 14.8 µM; 300,000 compounds, 0.34% hits; EBNA-1 DNA binding, fluorescence polarization; in the data active = inhibition above about 28%
Of the large screens only hits and unclear results are named; the others gave an inactive call.

COc1ccc(CNC[C@@H](CCCCN(C)Cc2ccc(OC)cc2)N2C[C@H](c3ccccc3)N(CCc3ccc(Cl)c(Cl)c3)C(=O)C2=O)cc1	FID counter 37
C=CCNC(=O)c1c(Br)cnn1-c1ccc(C)cc1	GPR7 antag 18
O=C(c1ccccc1)N1CCN(c2ccc(Cl)cc2)CC1	GPR7 antag 20
CC(Oc1ccccc1Cl)C(=O)Nc1ccc(S(=O)(=O)Nc2nccs2)cc1 (stereo unspecified)	none (no result: GPR7 antag, FID counter, NS3 helicase inh)
CC1(C)CC(N2CCCC2)=CC(=[N+]2CCCCCC2)C1	GPR7 antag 26
CN1C(=O)c2ccc(Oc3ccccc3)cc2C1=O	none (no result: GPR7 antag, FID counter, NS3 helicase inh)
COCCN=c1scc(-c2ccco2)n1/N=C/c1ccc(O)c(O)c1O	none
C#CCOCCOCCOCCNc1nc(N2CCOCC2)nc(N2CCN(C(=O)CCCCCCCCCCNC(=O)[C@H]([C@@H](C)CC)n3cc(CCCCN=C(N)N)nn3)CC2)n1	none (no result: GPR7 antag, FID counter, NS3 helicase inh)
c1ccc(-c2noc(CN3CCCC(OCc4ccccn4)C3)n2)cc1 (stereo unspecified)	FID counter 60
CCOc1cccc(=O)c2c(C)n(-c3ccc(C(=O)O)cc3)c(C)c12	ZTA DNA inh 41
Cc1ccc(CNC(=O)[C@@H](NC(=O)C2CCN(C(=O)[C@@H](N)CC(C)C)CC2)C(C)C)cc1	none
O=C(COC(=O)c1ccc(-n2cnnn2)cc1)Nc1cc(Cl)ccc1F	none (no result: GPR7 antag, FID counter, NS3 helicase inh, EBNA-1 inh)
NC(=O)c1ccccc1NC(=O)c1ccc2ccccc2c1	none
CC(=O)Nc1cccc(NC(=O)CSc2ncc(-c3ccc(Cl)cc3)n2Cc2ccco2)c1	GPR7 antag 37
CCC(c1nnc(SCC(=O)Nc2cc(S(C)(=O)=O)ccc2Cl)n1Cc1ccccc1)N(C)C (stereo unspecified)	none
CC1CCC(NC(=O)CCS(=O)(=O)c2ccc3c(c2)NC(=O)C(C)S3)CC1 (stereo unspecified)	none
CC(C)(C)c1ccc(NC(=O)Nc2ccc(F)cc2)cc1	GPR7 antag 24
O=C(O)c1cccc(-n2nnnc2SCc2ccccn2)c1	GPR7 antag 19
COc1ccccc1CCNC(=O)c1ccc(Br)s1	none
CC1=CC(C)(C)N(C(=O)CNC2CCCCC2)c2cc(C)ccc21	GPR7 antag 23
COc1cc([N+](=O)[O-])cc(/C=C2/SC(=S)N(Cc3ccccc3)C2=O)c1O	FID counter 41
O=C(CSc1nnc(-c2ccc(Cl)cc2)n1Cc1ccco1)Nc1ccc2c(c1)OCCO2	none
Cc1ccc(N/C(N)=N/c2nc(CSc3nnc(C)s3)cc(=O)[nH]2)c(C)c1	GPR7 antag 31
CCCCCCCCCn1c2c(c(=N)c3c1CCC3)CCCC2	GPR7 antag 68 (no result: ZTA DNA inh, EBNA-1 inh)
CCN(CCCNS(=O)(=O)c1ccc2c(c1)oc(=O)n2C)c1cccc(C)c1	GPR7 antag 17
CC(O)C(NS(=O)(=O)c1ccc(Cl)cc1)C(=O)OCC(=O)Nc1cccnc1Cl (stereo unspecified)	GPR7 antag 25.4
COc1ccc(C(=O)NCc2ccccc2CN2CCCC2)cc1S(=O)(=O)Nc1ccc(C)cc1	none (no result: GPR7 antag, FID counter, NS3 helicase inh, EBNA-1 inh)
Cc1cc(NS(=O)(=O)c2ccc(NC(=O)CCCOc3ccccc3)cc2)no1	none
CCc1cccc2c(C(=O)C(NC(C)CC)c3ccccc3)c[nH]c12 (stereo unspecified)	none
Cc1cc([N+](=O)[O-])ccc1NC(=O)c1ccco1	none
Cc1ccsc1C=Nc1ccc(O)cc1	ZTA DNA inh 38
CCOC(=O)c1ccc(N2NC(=O)/C(=C/c3ccc(OC(=O)c4ccco4)c(OC)c3)C2=O)cc1	none
OCC1(Cc2ccc(F)cc2)CCCN(CCCC(F)(F)F)C1 (stereo unspecified)	none
O=C(CSc1ccc2nnc(CCNC(=O)c3ccc(F)cc3)n2n1)NCC1CCCO1 (stereo unspecified)	none
N#Cc1c(C(F)(F)F)cc(-c2ccco2)nc1SCc1ccccn1	none
CN1Cc2c(N3CCOCC3)nc3sc(C(=O)c4ccc(Br)cc4)c(N)c3c2CC1(C)C	GPR7 antag 44
CC1(C)NC(=O)N(CC(=O)OCC(=O)c2ccc(F)cc2)C1=O	EBNA-1 inh 102 (no result: GPR7 antag, FID counter, NS3 helicase inh)
O=C(NN1C(=O)/C(=C/C=C/c2ccccc2)SC1=S)c1ccncc1	none
Cc1ccc2c(c1)c1c3n2CCN(CC(O)CNC(C)C)C3CCC1 (stereo unspecified)	FID counter 45
O=C(Cn1nc(-c2ccccc2)ccc1=O)Nc1ccc(N2CCN(C(=O)c3ccccc3)CC2)cc1	GPR7 antag 20
O=C(COC(=O)/C=C/c1cccc(Br)c1)Nc1cccc(S(=O)(=O)NC2=NCCC2)c1	none (no result: GPR7 antag, FID counter, NS3 helicase inh, EBNA-1 inh)
COc1ccc(CNc2ccccc2SC)cc1OC	none
CCC(C)c1ccc(C(C)NC(=S)NCc2ccc(F)cc2)cc1 (stereo unspecified)	none
COC(=O)c1ccc(COc2ccc(/C=N/Nc3cccc(C(=O)O)c3)cc2)cc1	none
COC(=O)c1cc(NC(=O)CN2C(=O)C(=O)N(C3CCCC3)C2=O)cc(C(=O)OC)c1	none (no result: GPR7 antag, FID counter, NS3 helicase inh, EBNA-1 inh)
CCN(CC)CCn1c2ccccc2c2cnc(N)c(C#N)c21	FID counter 50
O=C(Cn1c(=O)oc2ccccc21)NCc1ccco1	GPR7 antag 17.6
CC(=O)c1cccc(CN2CCCCC2C(=O)Nc2ccc(Oc3ccccc3)nc2)c1 (stereo unspecified)	none
CCOC(=O)c1cnc2c(C)cc(Cl)cc2c1NCCCN1CCOCC1	FID counter 45.9
CCn1nc(C)cc1C(=O)N1CCCC(N(C)CCc2ccc(OC)c(OC)c2)C1 (stereo unspecified)	none
CC(C)COc1nc2c(c(=O)n(C)c(=O)n2C)n1C	GPR7 antag active
Cc1cc(C)n(-c2nc(NCCCN(C)C)c3c4c(sc3n2)CCCC4)n1	none
O=C(O)Cc1ccc(C(=O)c2ccccc2)s1	none
COc1ccc2[nH]c(=O)c(CN(Cc3nnnn3Cc3ccco3)C3CCCCC3)cc2c1	NS3 helicase inh 42
CCc1ccc2nc(N(CCCN(C)C)C(=O)c3ccc(C(=O)c4ccccc4)cc3)sc2c1	FID counter 38
CC(C)(C)NC(=O)COC(=O)c1ccc(O)cc1	GPR7 antag 16
C#CCOCCOCCOCCNc1nc(N2CCN(C(=O)CCCCCCCCCCNC(=O)[C@H]([C@@H](C)CC)n3cc(CCCCN=C(N)N)nn3)CC2)nc(N2CCN(C(=O)CCCCCCCCCCNC(=O)[C@H](CCCN=C(N)N)n3cc(C[C@@H](C)CC)nn3)CC2)n1	ZTA DNA inh 137 (no result: GPR7 antag, FID counter, NS3 helicase inh)
Nc1ccc(N2CCCCCC2)cc1	ZTA DNA inh 165, EBNA-1 inh 93
CC(NC(=O)C1CCN(C(=O)c2cccs2)CC1)c1ccc(S(N)(=O)=O)cc1 (stereo unspecified)	none (no result: GPR7 antag, FID counter, NS3 helicase inh, EBNA-1 inh)
CCOC(=O)c1cnc2c(C)cccc2c1NCCCN1CCOCC1	FID counter 54.8
NC(=S)NN=C1c2cc(OCCN3CCOCC3)ccc2-c2ccc(OCCN3CCOCC3)cc21	FID counter 54.2
CC(C)N(CCNCC(O)COc1ccc(C(C)(C)c2ccccc2)cc1)C(C)C (stereo unspecified)	FID counter 42
COc1ccccc1NS(=O)(=O)c1cccc(C(=O)N2CCN(C(=O)c3ccco3)CC2)c1	none (no result: GPR7 antag, FID counter, NS3 helicase inh, EBNA-1 inh)
CCCCOc1ccc(CN2CCSCC2)cc1	none (no result: ZTA DNA inh, EBNA-1 inh)

Assay outcomes from PubChem BioAssay.
